Here are results for 38 sequences from the array DNA melting data of Ke et al. (doi:10.1101/2024.01.08.574731).

Data set [1] can be described thus: folding enthalpy; higher = less favourable; fluorescence melt of hairpins on a sequencing array, two-state fit. Conditions: sodium 0.088 M. The gist of the method: (§1)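 Bootstrapped two-state fits yielded melting temperature and folding enthalpy for library hairpins. Cy3 fluorescence, with annealed Cy3 and quencher oligos, was imaged on a sequenced MiSeq flow cell in 50 mM Na-HEPES pH 8.0, 25 mM NaCl in 2.5 °C steps up to 60 °C, and normalised to pre-quench Cy3 and to control constructs. Four replicates were combined by inverse variance, and fitted temperatures were raised by 9.35 °C to match UV melts.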

The nature of data set [2]: melting temperature; fluorescence melt of hairpins on a sequencing array, two-state fit, raised by 9.35 °C to match UV melts. Conditions: sodium 0.088 M. In outline:
as §1

For the sequence GATCTGAAGTCAGATC ((((((....)))))), the folding enthalpy in data set [1] is -39.1 kcal/mol. In addition, the Tm in data set [2] was 47.7 °C.

GATCTGAATCCAGATC ((((((....)))))): the folding enthalpy in data set [1] is -37.8 kcal/mol. Besides, in data set [2], the Tm worked out at 46 °C.

Take GATCTGACAGCAGATC ((((((....)))))): the folding enthalpy in data set [1] is -28.6 kcal/mol. In data set [2], the Tm was found to be 44.7 °C.

For GATCTGACCCAGATC ((((((...)))))), the folding enthalpy in data set [1] was -37.4 kcal/mol. Besides, the Tm in data set [2] turned out to be 47.7 °C.

As to GATCTGACCTCAGATC ((((((....)))))), the folding enthalpy in data set [1] is -38.9 kcal/mol. In data set [2], the Tm was determined as 49.3 °C.

As to GATCTGACGCAGATC ((((((...)))))), the folding enthalpy in data set [1] was -29.5 kcal/mol. In addition, the Tm in data set [2] was 47.3 °C.

For GATCTGACGTCAGATC ((((((....)))))), the folding enthalpy in data set [1] was -42.6 kcal/mol. Further, the Tm in data set [2] came to 55.5 °C.

Consider GATCTGACTCCAGATC ((((((....)))))), for which the folding enthalpy in data set [1] is -33.9 kcal/mol. In addition, the Tm in data set [2] is 46.6 °C.

As to GATCTGACTTCAGATC ((((((....)))))), in data set [1], the folding enthalpy was -34.2 kcal/mol. The Tm in data set [2] came to 49.2 °C.

GATCTGAGACCAGATC ((((((....)))))): the folding enthalpy in data set [1] is -32.9 kcal/mol. The Tm in data set [2] stood at 44.5 °C.

Regarding GATCTGAGCACAGATC ((((((....)))))), in data set [1], the folding enthalpy was -29 kcal/mol. The Tm in data set [2] is 49.5 °C.

GATCTGAGCGCAGATC ((((((....)))))): the folding enthalpy in data set [1] was -24.7 kcal/mol. Moreover, the Tm in data set [2] was determined as 48.5 °C.

GATCTGAGGACAGATC ((((((....)))))): the folding enthalpy in data set [1] was -26.1 kcal/mol. Also, in data set [2], the Tm is 46.3 °C.

Turning to GATCTGAGTCCAGATC ((((((....)))))), the folding enthalpy in data set [1] was -30 kcal/mol. Besides, in data set [2], the Tm is 46.7 °C.

GATCTGATACAGATC ((((((...)))))): the folding enthalpy in data set [1] was -39.4 kcal/mol. In addition, the Tm in data set [2] was determined as 48.7 °C.

For the sequence GATCTGATCACAGATC ((((((....)))))), the folding enthalpy in data set [1] is -36.8 kcal/mol. The Tm in data set [2] was found to be 50.4 °C.

For the sequence GATCTGCACACAGATC ((((((....)))))), the folding enthalpy in data set [1] is -43.9 kcal/mol. Also, the Tm in data set [2] came out at 51.6 °C.

For the sequence GATCTGCATCAGATC ((((((...)))))), the folding enthalpy in data set [1] is -30.6 kcal/mol. Moreover, the Tm in data set [2] worked out at 47.8 °C.

GATCTGCATCCAGATC ((((((....)))))): the folding enthalpy in data set [1] was -42 kcal/mol. Further, the Tm in data set [2] came out at 46.7 °C.

Regarding GATCTGCCCCAGATC ((((((...)))))), the folding enthalpy in data set [1] was -33.6 kcal/mol. In addition, in data set [2], the Tm came to 49.2 °C.

Consider GATCTGCCGAAAGGCATC (((..(((....)))))), for which, in data set [1], the folding enthalpy was -6.41 kcal/mol. In addition, in data set [2], the Tm was 24.6 °C.

As to GATCTGCCGACAGATC ((((((....)))))), the folding enthalpy in data set [1] is -29.7 kcal/mol. The Tm in data set [2] amounted to 50.1 °C.

As to GATCTGCCTTCAGATC ((((((....)))))), in data set [1], the folding enthalpy is -30.7 kcal/mol. For the same sequence, the Tm in data set [2] was determined as 49 °C.

For GATCTGCGAAAGCAATC (((.(((....)))))), the folding enthalpy in data set [1] was -12.2 kcal/mol. The Tm in data set [2] stood at 27.8 °C.

As to GATCTGCGGCAGATC ((((((...)))))), the folding enthalpy in data set [1] was -46.3 kcal/mol. Also, in data set [2], the Tm is 50.2 °C.

Take GATCTGCGGTCAGATC ((((((....)))))): the folding enthalpy in data set [1] was -32.9 kcal/mol. Also, in data set [2], the Tm stood at 49.7 °C.

With GATCTGCGTCAGATC ((((((...)))))), in data set [1], the folding enthalpy is -29.4 kcal/mol. In addition, the Tm in data set [2] turned out to be 49.6 °C.

In the case of GATCTGCTCGCAGATC ((((((....)))))), the folding enthalpy in data set [1] is -47.5 kcal/mol. In data set [2], the Tm came out at 62.6 °C.

Consider GATCTGCTGCAGATC ((((((...)))))), for which the folding enthalpy in data set [1] is -41.4 kcal/mol. In addition, the Tm in data set [2] was 50.4 °C.

For GATCTGCTTACAGATC ((((((....)))))), the folding enthalpy in data set [1] is -42.8 kcal/mol. In addition, in data set [2], the Tm was determined as 51.8 °C.

GATCTGCTTCAGATC ((((((...)))))): in data set [1], the folding enthalpy is -36.6 kcal/mol. The Tm in data set [2] was determined as 48.7 °C.

As for GATCTGCTTCCAGATC ((((((....)))))), the folding enthalpy in data set [1] is -33.4 kcal/mol. Also, the Tm in data set [2] was 48.5 °C.

Take GATCTGGAGCAGATC ((((((...)))))): the folding enthalpy in data set [1] is -28.1 kcal/mol. The Tm in data set [2] amounted to 45.4 °C.

Take GATCTGGATGCAGATC ((((((....)))))): the folding enthalpy in data set [1] was -35.5 kcal/mol. The Tm in data set [2] is 50.8 °C.

Turning to GATCTGGCAGCAGATC ((((((....)))))), in data set [1], the folding enthalpy was -41.8 kcal/mol. Also, in data set [2], the Tm was 51.3 °C.

Regarding GATCTGGCTCAGATC ((((((...)))))), the folding enthalpy in data set [1] was -35.5 kcal/mol. Moreover, the Tm in data set [2] was 49.1 °C.

With GATCTGGGAAACTAGATC (((((.(....).))))), the folding enthalpy in data set [1] was -32.2 kcal/mol. The Tm in data set [2] amounted to 42.4 °C.

As for GATCTGGGAACAGATC ((((((....)))))), in data set [1], the folding enthalpy is -39.8 kcal/mol. In addition, in data set [2], the Tm was 54.5 °C.
